High-throughput results (PubChem BioAssay)
SKKanGAS inh: inhibitors of SKKanGAS S. pyogenes growth in kanamycin (SK-promoter or general growth effect); BacTiter-Glo, 6 h; inhibition, % at 7.5 µM; 300,000 tested, 1.3% active;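 active = mean replicate score, as percent of positive control median, at least 50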;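 also: strain carries kanamycin resistance gene driven by streptokinase promoter and grows in 40 µg/ml kanamycin; loss of luminescence reflects streptokinase promoter inhibition or plain growth inhibition; 0% = median of DMSO wells and 100% = positive control at its reference dose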
CSC inhib: blocks cancer stem cells; inhibition, % at 7.5 µM; cancer stem cell-like cells viability, luminescence; 300,000 tested, 1.1% active; in the data active = inhibition above about 75%; tested in HMLE shEcad cells
Mdm2 MdmX PPI: disrupts the human Mdm2-MdmX interaction; SaOS-2 split-luciferase Mdm2/MdmX complementation, luminescence; 330,000 tested, 3% active; inhibition, % at 8 µM; O15151+Q00987;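 active = inhibition of at least 50% at 8 µM in the primary screen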
Target sequence (O15151 whole entry, looked up): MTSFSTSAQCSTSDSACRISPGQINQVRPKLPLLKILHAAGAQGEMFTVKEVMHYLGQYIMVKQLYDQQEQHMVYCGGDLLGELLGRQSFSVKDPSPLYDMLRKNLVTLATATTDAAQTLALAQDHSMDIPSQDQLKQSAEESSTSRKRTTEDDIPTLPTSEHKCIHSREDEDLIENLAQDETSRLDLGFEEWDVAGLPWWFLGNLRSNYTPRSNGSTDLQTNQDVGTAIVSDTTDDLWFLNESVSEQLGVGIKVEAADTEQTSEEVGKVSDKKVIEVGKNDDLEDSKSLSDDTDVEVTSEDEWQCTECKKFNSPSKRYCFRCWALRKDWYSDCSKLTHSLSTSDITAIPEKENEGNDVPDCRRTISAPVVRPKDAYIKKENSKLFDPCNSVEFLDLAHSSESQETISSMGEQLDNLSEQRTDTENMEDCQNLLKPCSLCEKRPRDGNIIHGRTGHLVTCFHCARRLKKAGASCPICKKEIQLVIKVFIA
Target sequence (Q00987 whole entry, looked up): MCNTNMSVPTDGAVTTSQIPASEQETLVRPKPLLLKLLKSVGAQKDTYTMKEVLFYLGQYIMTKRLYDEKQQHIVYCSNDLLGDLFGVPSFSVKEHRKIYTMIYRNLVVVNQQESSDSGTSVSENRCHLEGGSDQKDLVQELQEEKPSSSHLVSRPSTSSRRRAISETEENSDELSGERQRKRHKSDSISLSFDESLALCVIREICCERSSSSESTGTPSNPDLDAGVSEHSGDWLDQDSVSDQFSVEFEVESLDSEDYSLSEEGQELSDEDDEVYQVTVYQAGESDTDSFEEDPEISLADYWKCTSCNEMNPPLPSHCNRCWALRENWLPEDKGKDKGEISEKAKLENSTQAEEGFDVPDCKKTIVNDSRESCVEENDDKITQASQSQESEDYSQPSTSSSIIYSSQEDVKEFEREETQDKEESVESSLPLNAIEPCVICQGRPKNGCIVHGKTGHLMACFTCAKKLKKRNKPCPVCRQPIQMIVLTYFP
Beta cell apopt: beta cell apoptosis inhibition; INS-1E cytokine-induced death, ATP luminescence, 48 h; percent of positive-control rescue, neutral wells zero; AID 435005; 300,000 tested, 0.8% active; protection from apoptosis, % (concentration not given with the values);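 active = Every replicate reaches about 75%, or at least half do and their mean reaches it too, limit read from the data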;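 also: 0% = cytokine-treated negative control wells and 100% = positive control rescue; higher means more ATP so stronger rescue from cytokine killing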
Calb FLC: affects C. albicans growth with fluconazole. C. albicans CaCi-2 (fluconazole-resistant clinical isolate) + fluconazole, Alamar Blue growth, 48 h. growth inhibition, % (concentration not given with the values). 300,000 tested, 0.57% active. AID 1979;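 active = growth inhibition above about 58% in most replicates, limit read from the data, passing the limit was not always enough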;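 also: all wells also contain fluconazole at 8 µg/ml as a sub-toxic cotreatment; 0% = median of DMSO wells and 100% = median of geldanamycin control wells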
T cruzi inh: T. cruzi replication inhibition; T. cruzi beta-gal in NIH3T3, luminescence, 90 h; 300,000 tested, 1.4% active; AID 1885; inhibition, % (no concentration beside the values);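 active = mean inhibition across valid replicates above about 55%, limit read from the data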;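 also: signal also drops with host cell toxicity which is not excluded here; 0% = plate median of DMSO wells and 100% = zero luminescence signal; higher percent means less beta-gal luminescence so fewer parasites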
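assay system = mouse NIH/3T3 fibroblasts infected with β-gal-expressing T. cruzi Tulahuen C4 | input = 5,000 NIH/3T3 host cells per well | buffer or medium = DMEM plus 2% FBS | timing = 3 h host attachment, then at least 90 h co-culture | measured by = GalScreen luminescence, 60 min | evaluation = luminescence reflecting intracellular parasite burden, expressed as percent inhibition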
Mdm2 MdmX conf: confirmation of human Mdm2/MdmX interaction inhibitors; AID 489028; 10,000 tested, 55% active; Mdm2-MdmX binding, luminescent assay; shares compounds with Mdm2 MdmX PPI; inhibition, % at 8 µM; in the data active = inhibition above about 40%
Full FLuc ctr: full-length luciferase inhibition in Mdm2/MdmX counter-screen. AID 504607. SaOS-2 full-length luciferase counterscreen, luminescence. shares compounds with Mdm2 MdmX PPI. 6,200 tested, 77% active. inhibition, % at 8 µM;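 active = mean inhibition at 8 µM reaching about 37%, which flags the compound as non-specific, limit read from the data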;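 also: p53-null SaOS-2 cells with luciferase driven by a doxycycline-inducible promoter; compound on cells about two nights before reading with doxycycline added after day one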
* hit, by the source's call; . = no result shown. In the library only some 5.7% were active in any assay of this set; here they are far more common.

SMILES	SKKanGAS inh	CSC inhib	Mdm2 MdmX PPI	Beta cell apopt	Calb FLC	T cruzi inh	Mdm2 MdmX conf	Full FLuc ctr
Clc1cc(Cl)c(OCCCCn2cncn2)c(Cl)c1	-2	-27	23	4	12	21	.	.
O=C(NCc1ccc(F)cc1)c1cccc2c1C(=O)c1ccc(Cl)cc1S2(=O)=O	.	-18	-16	-2	.	.	.	.
COc1ccc(NS(=O)(=O)c2cc([N+](=O)[O-])ccc2N/N=C\c2c(C)[nH]c3ccccc23)cc1	27	-1	77*	16	2	6	6	.
CC(C)n1cc(/C=C2/NC(=O)N(c3cccc(Cl)c3)C2=O)c2ccccc21	0	54	62*	.	7	4	65*	43*
COc1ccc(CCN2C(=O)/C(=C\c3ccco3)SC2=S)cc1OC	4	.	75*	.	5	21	47*	79*
Cc1ccc(CNC(=O)Cc2ccc(Br)cc2)cc1	2	60	22	-3	3	-9	.	.
CN1/C(=C\C(=O)Nc2cccc(Cl)c2)C(C)(C)c2ccccc21	7	43	5	11	24	19	.	.
CCOc1ccc(NC(=S)N2CCN(S(=O)(=O)c3ccccc3)CC2)cc1	.	6	14	1	-12	.	.	.
N/C(CCS(=O)(=O)c1ccc(Cl)cc1)=N\OC(=O)c1ccccc1C(F)(F)F	-4	10	94*	.	17	23	93*	23
COc1ccc(OC)c2sc(N3CCc4ccccc4C3)nc12	-17	.	-46	-7	9	2	.	.
COc1cccc(NC(=O)CSc2nc3ccccc3cc2Cc2ccccc2)c1	34	4	14	-3	-8	33	.	.
Cc1ccccc1Cn1ccc(-c2ccc(Cl)cc2)c(C#N)c1=O	-3	-18	3	1	-7	-18	.	.
CC1CCCC(NC(=O)C2N(CCCN3CCCC3)C(=O)C3C(C(=O)Nc4cccc(Cl)c4)C4C=CC32O4)C1C (stereo not drawn)	10	6	25	-8	-7	-3	.	.
Cc1ccc(N=Nc2c(C)[nH]n(C(N)=S)c2=O)cc1C	2	-11	-177	28	-10	13	.	.
CCOc1ccccc1NS(=O)(=O)c1ccc(-c2cnc(C3CC3)o2)cc1	-13	17	73*	45	24	-11	56*	117*
CCN(C(=O)C(C)N1C(=O)/C(=C/c2ccco2)SC1=S)C1CCS(=O)(=O)C1 (stereo not drawn)	5	28	55*	-17	-2	-2	2	.
CCOc1cc(CNCCCN2CCOCC2)cc(Br)c1OCC(=O)Nc1cccc(C(F)(F)F)c1	-14	14	98*	69	63	-22	71*	45*
COc1cc(OC)c(C(=O)O/N=C(\N)c2ccc(C)cc2)cc1OC	-1	4	69*	-8	39	32	43*	104*
O=C(NNC(=O)c1ccccc1F)c1cccc(-n2cccc2)c1	2	2	-24	-4	2	5	.	.
O=C(Cc1cccs1)NCCSc1c(-c2ccc(Cl)cc2)[nH]c2ccccc12	31	71	77*	37	-6	9	25	.
COc1cc(OC)cc(C(=O)Nc2nc(CC(=O)NCc3ccc(F)cc3)cs2)c1	12	46	70*	12	1	-13	65*	58*
O=c1c2c3c(sc2nc(N2CCNCC2)n1-c1cccc(Cl)c1)CCCCC3	2	17	67*	5	2	0	27	.
Cc1nc(/C(N)=N/OC(=O)c2c(-c3ccccc3Cl)noc2C)cs1	2	18	93*	-1	6	2	76*	96*
O=C1CC(c2ccccc2F)c2cc3c(cc2N1)CCC3 (stereo not drawn)	3	.	58*	.	11	-4	58*	57*
CC(=O)NC(CC(=O)OCc1ccc([N+](=O)[O-])cc1)c1ccccc1 (stereo not drawn)	-5	-10	-8	1	-7	-8	.	.
SMILES	SKKanGAS inh	CSC inhib	Mdm2 MdmX PPI	Beta cell apopt	Calb FLC	T cruzi inh	Mdm2 MdmX conf	Full FLuc ctr
CCOc1ccc(C(=O)Nc2cccc(-c3nc4ccccc4[nH]3)c2C)cc1[N+](=O)[O-]	16	-18	13	10	-3	17	.	.
C=C1C(=O)O[C@@]23[C@H]1CC[C@@H](C)[C@@H]2CC[C@@]1(C)O[C@@H]31	.	17	71*	-3	.	.	33	18
Cc1ccn2c(NC3CCCC3)c(-c3ccccn3)nc2c1	91*	62	74*	16	-24	65*	43*	43*
Cc1ccc(/C=N/NC(=O)C2COc3ccccc3O2)s1 (stereo not drawn)	-14	21	53*	-1	-19	9	76*	57*
CN1CCC2(CC1)Nc1nc(SCc3ccc(Cl)cc3)nn1C1=C2CN(C)CC1	3	4	53*	-7	5	15	34	.
O=C(Nc1ccc(C(F)(F)F)cc1)c1cc(-c2cccnc2)nc2ccc(Br)cc12	8	25	57*	24	3	47	1	.
CCCOc1ccc(C2C(C(=O)c3cc4ccccc4o3)=C(O)C(=O)N2c2cc(C)on2)cc1 (stereo not drawn)	-8	-4	27	8	-9	4	.	.
COc1cc(C(=O)Nc2ccccc2C(=O)Nc2ccccn2)cc(OC)c1OC	-3	54	63*	8	9	5	52*	47*
CCn1nc(C)cc1C(=O)N1CCCC(Nc2ccc(F)c(F)c2)C1 (stereo not drawn)	-2	-7	-5	-1	-6	5	.	.
Cc1cc(C)c2oc(-c3ccc(C)c(NC(=S)NC(=O)c4cccs4)c3)nc2c1	8	.	77*	-3	-2	-7	0	.
Cc1ccc(-c2ccc(/C=N/NC(=S)Nc3ccccc3)o2)cc1[N+](=O)[O-]	2	2	-15	23	7	42	.	.
NNC(=O)c1ccc(N2CCCCCC2)c([N+](=O)[O-])c1	4	-2	-14	-4	-26	6	.	.
Nc1ccc(-c2cc3ccccc3oc2=O)cc1	-3	4	52*	.	-36	23	30	45*
CC(C)(C)c1ccc(NC(=O)CON=C(N)c2ccccc2)cc1	.	.	-16	.	.	.	.	.
CCc1ccc(Nc2nc(N)nc(CSc3nnnn3-c3ccccc3)n2)cc1	-3	23	60*	-8	-4	-1	62*	48*
Cc1nc(N/C(N)=N/S(=O)(=O)c2ccccc2)nc2ccccc12	.	-15	26	-1	.	.	.	.
O=C(CN1C(=O)CCC1=O)Nc1nc2c(F)cc(F)cc2s1	-6	-7	-40	-4	-7	-17	.	.
